Several values for one entry are separate records, joined by “and”; a condition that tells them apart may be missing. Equal values may be shown once.
Test system: Fibroblast
Assay: Multiplex assay against human fibroblast
Assay type: toxicity, cell-based
Procedure, shortened: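 Tubulin, mitochondrial-mass and membrane-permeability phenotypes are per cents of healthy-nucleus cells. Cells were gated by CellPathfinder machine learning into Hoechst high-intensity objects or normal cells, normal cells into healthy, pyknosed or fragmented nuclei, and pyknosed cells into mitotic or apoptotic. Before that, live cells stained at seeding with Hoechst33342, BioTracker Green Microtubule Cytoskeleton Dye, MitoTracker Red and Annexin V Alexa Fluor 680 were imaged on a CQ1 microscope at 37°C and 5% CO2 after compound addition.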

[1] = 12 h, 1 µM, compound concentration 1 uM
[2] = 12 h, 10 µM, compound concentration 10 uM
[3] = 24 h, 1 µM, compound concentration 1 uM
[4] = 24 h, 10 µM, compound concentration 10 uM
[5] = 48 h, 1 µM, compound concentration 1 uM
[6] = 48 h, 10 µM, compound concentration 10 uM

CCCCCCNC(=O)Nc1ccc(S(=O)(=O)Nc2ccc(CCNC[C@H](O)COc3ccc(O)cc3)cc2)cc1 [L-755507]
Population Apoptotic (%) [1]: 40% and 46% | Population Fragmented Nuclei (%) [1]: 27% and 21% | Population Healthy Nuclei (%) [1]: 59% | Population Hoechst High Intensity Objects (%) [1]: 1% and 3% | Population Membrane Permeable-Phenotype (%) [1]: 3% | Population Mitochondria Different-Phenotype (%) [1]: 6% and 3% | Population Mitotic Cells (%) [1]: 60% and 53% | Population Normal (%) [1]: 98% and 96% | Population Pyknosed Nuclei (%) [1]: 12% and 19% | Population Tubulin-Different-Phenotype (%) [1]: 34% and 36% | Total Cell Count [1]: 198 and 160 | Population Apoptotic (%) [2]: 45% and 42% | Population Fragmented Nuclei (%) [2]: 17% and 34% | Population Healthy Nuclei (%) [2]: 72% and 48% | Population Hoechst High Intensity Objects (%) [2]: 5% | Population Membrane Permeable-Phenotype (%) [2]: 0% and 1% | Population Mitochondria Different-Phenotype (%) [2]: 10% and 19% | Population Mitotic Cells (%) [2]: 54% and 57% | Population Normal (%) [2]: 94% | Population Pyknosed Nuclei (%) [2]: 10% and 17% | Population Tubulin-Different-Phenotype (%) [2]: 47% and 64% | Total Cell Count [2]: 218 and 172 | Population Apoptotic (%) [3]: 31% and 39% | Population Fragmented Nuclei (%) [3]: 26% | Population Healthy Nuclei (%) [3]: 63% and 59% | Population Hoechst High Intensity Objects (%) [3]: 1% and 2% | Population Membrane Permeable-Phenotype (%) [3]: 0% and 3% | Population Mitochondria Different-Phenotype (%) [3]: 3% and 12% | Population Mitotic Cells (%) [3]: 68% and 60% | Population Normal (%) [3]: 98% and 97% | Population Pyknosed Nuclei (%) [3]: 9% and 13% | Population Tubulin-Different-Phenotype (%) [3]: 27% and 44% | Total Cell Count [3]: 196 and 176 | Population Apoptotic (%) [4]: 72% and 50% | Population Fragmented Nuclei (%) [4]: 21% and 38% | Population Healthy Nuclei (%) [4]: 70% and 51% | Population Hoechst High Intensity Objects (%) [4]: 8% and 4% | Population Membrane Permeable-Phenotype (%) [4]: 0% and 3% | Population Mitochondria Different-Phenotype (%) [4]: 8% and 19% | Population Mitotic Cells (%) [4]: 27% and 50% | Population Normal (%) [4]: 91% and 95% | Population Pyknosed Nuclei (%) [4]: 8% and 9% | Population Tubulin-Different-Phenotype (%) [4]: 38% and 65% | Total Cell Count [4]: 232 and 168 | Population Apoptotic (%) [5]: 62% and 53% | Population Fragmented Nuclei (%) [5]: 28% and 33% | Population Healthy Nuclei (%) [5]: 63% and 58% | Population Hoechst High Intensity Objects (%) [5]: 3% and 4% | Population Membrane Permeable-Phenotype (%) [5]: 0% and 1% | Population Mitochondria Different-Phenotype (%) [5]: 4% and 6% | Population Mitotic Cells (%) [5]: 37% and 46% | Population Normal (%) [5]: 96% and 95% | Population Pyknosed Nuclei (%) [5]: 8% | Population Tubulin-Different-Phenotype (%) [5]: 31% and 33% | Total Cell Count [5]: 201 and 170 | Population Apoptotic (%) [6]: 79% and 71% | Population Fragmented Nuclei (%) [6]: 19% and 42% | Population Healthy Nuclei (%) [6]: 69% and 53% | Population Hoechst High Intensity Objects (%) [6]: 6% and 3% | Population Membrane Permeable-Phenotype (%) [6]: 1% and 5% | Population Mitochondria Different-Phenotype (%) [6]: 8% and 11% | Population Mitotic Cells (%) [6]: 20% and 28% | Population Normal (%) [6]: 93% and 96% | Population Pyknosed Nuclei (%) [6]: 10% and 3% | Population Tubulin-Different-Phenotype (%) [6]: 49% and 55% | Total Cell Count [6]: 240 and 184

CN1CCN2c3ncccc3Cc3ccccc3C2C1 (configuration not stated) [MIRTAZAPINE]
Population Apoptotic (%) [1]: 44% and 33% | Population Fragmented Nuclei (%) [1]: 10% and 24% | Population Healthy Nuclei (%) [1]: 77% and 47% | Population Hoechst High Intensity Objects (%) [1]: 3% | Population Membrane Permeable-Phenotype (%) [1]: 0% and 4% | Population Mitochondria Different-Phenotype (%) [1]: 6% and 5% | Population Mitotic Cells (%) [1]: 56% and 66% | Population Normal (%) [1]: 96% | Population Pyknosed Nuclei (%) [1]: 12% and 27% | Population Tubulin-Different-Phenotype (%) [1]: 24% and 45% | Total Cell Count [1]: 213 and 156 | Population Apoptotic (%) [2]: 44% and 28% | Population Fragmented Nuclei (%) [2]: 19% and 27% | Population Healthy Nuclei (%) [2]: 69% and 40% | Population Hoechst High Intensity Objects (%) [2]: 1% and 6% | Population Membrane Permeable-Phenotype (%) [2]: 0% and 16% | Population Mitochondria Different-Phenotype (%) [2]: 8% and 7% | Population Mitotic Cells (%) [2]: 55% and 71% | Population Normal (%) [2]: 98% and 93% | Population Tubulin-Different-Phenotype (%) [2]: 30% and 60% | Total Cell Count [2]: 168 and 140 | Population Apoptotic (%) [3]: 47% and 48% | Population Healthy Nuclei (%) [3]: 82% and 50% | Population Hoechst High Intensity Objects (%) [3]: 5% and 0% | Population Membrane Permeable-Phenotype (%) [3]: 0% and 10% | Population Mitochondria Different-Phenotype (%) [3]: 5% and 10% | Population Mitotic Cells (%) [3]: 52% and 51% | Population Normal (%) [3]: 94% and 99% | Population Pyknosed Nuclei (%) [3]: 10% and 23% | Population Tubulin-Different-Phenotype (%) [3]: 31% and 36% | Total Cell Count [3]: 201 and 153 | Population Apoptotic (%) [4]: 50% and 46% | Population Fragmented Nuclei (%) [4]: 19% and 29% | Population Healthy Nuclei (%) [4]: 72% and 46% | Population Hoechst High Intensity Objects (%) [4]: 4% and 5% | Population Membrane Permeable-Phenotype (%) [4]: 0% and 15% | Population Mitochondria Different-Phenotype (%) [4]: 9% and 1% | Population Mitotic Cells (%) [4]: 50% and 53% | Population Normal (%) [4]: 95% and 94% | Population Tubulin-Different-Phenotype (%) [4]: 30% and 68% | Total Cell Count [4]: 186 and 136 | Population Apoptotic (%) [5]: 60% and 50% | Population Fragmented Nuclei (%) [5]: 15% and 36% | Population Healthy Nuclei (%) [5]: 73% and 45% | Population Hoechst High Intensity Objects (%) [5]: 7% and 2% | Population Membrane Permeable-Phenotype (%) [5]: 0% and 11% | Population Mitochondria Different-Phenotype (%) [5]: 4% and 12% | Population Mitotic Cells (%) [5]: 39% and 50% | Population Normal (%) [5]: 92% and 97% | Population Pyknosed Nuclei (%) [5]: 11% and 17% | Population Tubulin-Different-Phenotype (%) [5]: 31% and 56% | Total Cell Count [5]: 213 and 161 | Population Apoptotic (%) [6]: 66% and 33% | Population Fragmented Nuclei (%) [6]: 17% and 46% | Population Healthy Nuclei (%) [6]: 73% and 41% | Population Hoechst High Intensity Objects (%) [6]: 5% and 2% | Population Membrane Permeable-Phenotype (%) [6]: 0% and 8% | Population Mitochondria Different-Phenotype (%) [6]: 9% and 2% | Population Mitotic Cells (%) [6]: 33% and 66% | Population Normal (%) [6]: 94% and 97% | Population Pyknosed Nuclei (%) [6]: 9% and 12% | Population Tubulin-Different-Phenotype (%) [6]: 36% and 60% | Total Cell Count [6]: 176 and 120

O=C(O)c1cc2ccccc2c(Cc2c(O)c(C(=O)O)cc3ccccc23)c1O [PAMOIC ACID]
Population Apoptotic (%) [1]: 54% and 32% | Population Fragmented Nuclei (%) [1]: 10% and 23% | Population Healthy Nuclei (%) [1]: 81% and 56% | Population Hoechst High Intensity Objects (%) [1]: 2% and 6% | Population Membrane Permeable-Phenotype (%) [1]: 0% and 6% | Population Mitochondria Different-Phenotype (%) [1]: 2% and 8% | Population Mitotic Cells (%) [1]: 45% and 67% | Population Normal (%) [1]: 97% and 93% | Population Pyknosed Nuclei (%) [1]: 7% and 19% | Population Tubulin-Different-Phenotype (%) [1]: 20% and 34% | Total Cell Count [1]: 147 and 154 | Population Apoptotic (%) [2]: 40% and 37% | Population Healthy Nuclei (%) [2]: 80% and 51% | Population Hoechst High Intensity Objects (%) [2]: 4% | Population Membrane Permeable-Phenotype (%) [2]: 1% and 3% | Population Mitochondria Different-Phenotype (%) [2]: 5% and 3% | Population Mitotic Cells (%) [2]: 60% and 62% | Population Normal (%) [2]: 95% | Population Pyknosed Nuclei (%) [2]: 11% and 24% | Population Tubulin-Different-Phenotype (%) [2]: 23% and 51% | Total Cell Count [2]: 132 and 156 | Population Apoptotic (%) [3]: 33% and 32% | Population Fragmented Nuclei (%) [3]: 10% and 23% | Population Healthy Nuclei (%) [3]: 86% and 58% | Population Hoechst High Intensity Objects (%) [3]: 3% and 6% | Population Membrane Permeable-Phenotype (%) [3]: 0% and 9% | Population Mitochondria Different-Phenotype (%) [3]: 2% and 11% | Population Mitotic Cells (%) [3]: 66% and 68% | Population Normal (%) [3]: 96% and 93% | Population Tubulin-Different-Phenotype (%) [3]: 17% and 39% | Total Cell Count [3]: 156 and 147 | Population Apoptotic (%) [4]: 50% and 40% | Population Healthy Nuclei (%) [4]: 77% and 52% | Population Hoechst High Intensity Objects (%) [4]: 2% and 5% | Population Membrane Permeable-Phenotype (%) [4]: 1% and 3% | Population Mitochondria Different-Phenotype (%) [4]: 1% and 5% | Population Mitotic Cells (%) [4]: 50% and 59% | Population Normal (%) [4]: 97% and 94% | Population Pyknosed Nuclei (%) [4]: 13% | Population Tubulin-Different-Phenotype (%) [4]: 20% and 39% | Total Cell Count [4]: 138 and 170 | Population Apoptotic (%) [5]: 25% and 38% | Population Fragmented Nuclei (%) [5]: 12% and 23% | Population Healthy Nuclei (%) [5]: 79% and 58% | Population Hoechst High Intensity Objects (%) [5]: 4% and 3% | Population Membrane Permeable-Phenotype (%) [5]: 0% and 9% | Population Mitochondria Different-Phenotype (%) [5]: 2% and 8% | Population Mitotic Cells (%) [5]: 75% and 61% | Population Normal (%) [5]: 95% and 96% | Population Pyknosed Nuclei (%) [5]: 8% and 17% | Population Tubulin-Different-Phenotype (%) [5]: 23% and 44% | Total Cell Count [5]: 155 and 152 | Population Apoptotic (%) [6]: 50% and 60% | Population Fragmented Nuclei (%) [6]: 19% and 32% | Population Healthy Nuclei (%) [6]: 72% and 60% | Population Hoechst High Intensity Objects (%) [6]: 5% and 3% | Population Membrane Permeable-Phenotype (%) [6]: 2% and 3% | Population Mitochondria Different-Phenotype (%) [6]: 5% and 1% | Population Mitotic Cells (%) [6]: 50% and 40% | Population Normal (%) [6]: 94% and 96% | Population Pyknosed Nuclei (%) [6]: 7% and 6% | Population Tubulin-Different-Phenotype (%) [6]: 29% and 28% | Total Cell Count [6]: 136 and 156

Source: ChEMBL document CHEMBL5724801, “EUbOPEN Chemogenomics Library - Multiplex” (2024)
